Key:
[1] = In vitro inhibitory activity against recombinant p56 lck tyrosine kinase expressed as a His-tagged protein in insect cells
Procedure, shortened: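 Mean of three separate experiments, with standard deviation within ±10%.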

[2] = […] inhibitory activity against proliferation of normal human peripheral blood T lymphocytes; type: functional
[3] = target: Cyclin-dependent kinase 4 (Homo sapiens, UniProt P11802); test: Inhibitory activity against Cyclin-dependent kinase 4
Procedure, shortened: (§1)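 Kinase selectivity panel: IC50 for inhibition of each isolated kinase enzyme, reported as the mean of three experiments.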

[4] = Inhibitory activity against Fibroblast growth factor receptor 1
Procedure, shortened: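 Enzyme IC50 was measured within a kinase selectivity panel and is reported as the mean of three experiments.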

Rattus norvegicus [5] = species: Rattus norvegicus; test: Dose required for inhibition of paw swelling in rat adjuvant rheumatoid arthritis model; significant reduction observed after 7 days; type: functional
[6] = Plasma protein binding in mouse was determined; type: ADME, cell-free
[7] = target: Cyclin-dependent kinase 2 (Homo sapiens, UniProt P24941); test: Inhibitory activity against Cyclin-dependent kinase 2
[8] = Plasma clearance was determined in rats at a single dose of 10 mg/kg i.v. and p.o.; type: ADME, organism-based; set-up: dose 10 mg/kg, route oral; conditions: rat, in vivo, po
[9] = Maximum plasma concentration was determined in rats at a single dose of 10 mg/kg i.v. and p.o.; type: ADME, organism-based; set-up: dose 10 mg/kg, route oral; conditions: rat, po
[10] = Time required to reach the maximum plasma concentration was determined in rats at a single dose of 10 mg/kg i.v. and p.o.; type: ADME, organism-based; set-up: dose 10 mg/kg, route oral; conditions: rat, po
[11] = target: Tyrosine-protein kinase Fgr (Homo sapiens, UniProt P09769); test: Inhibitory activity against Fgr kinase; procedure, shortened: as §1
[12] = target: Proto-oncogene tyrosine-protein kinase Src (Homo sapiens, UniProt P12931); test: Inhibitory activity against Src tyrosine kinase
Procedure, shortened: (§2)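 Purified kinase enzyme inhibition, reported as IC50 in µM. Each value is the mean of three independent experiments.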

[13] = target: Receptor tyrosine-protein kinase erbB-2 (Homo sapiens, UniProt P04626); test: Inhibitory activity against HER2 kinase; procedure, shortened: as §1
[14] = target: T1, Tyrosine-protein kinase JAK3 (Homo sapiens, UniProt P52333); test: inhibitory activity against Janus kinase 3; procedure, shortened: as §2
T1 sequence (P52333 whole entry): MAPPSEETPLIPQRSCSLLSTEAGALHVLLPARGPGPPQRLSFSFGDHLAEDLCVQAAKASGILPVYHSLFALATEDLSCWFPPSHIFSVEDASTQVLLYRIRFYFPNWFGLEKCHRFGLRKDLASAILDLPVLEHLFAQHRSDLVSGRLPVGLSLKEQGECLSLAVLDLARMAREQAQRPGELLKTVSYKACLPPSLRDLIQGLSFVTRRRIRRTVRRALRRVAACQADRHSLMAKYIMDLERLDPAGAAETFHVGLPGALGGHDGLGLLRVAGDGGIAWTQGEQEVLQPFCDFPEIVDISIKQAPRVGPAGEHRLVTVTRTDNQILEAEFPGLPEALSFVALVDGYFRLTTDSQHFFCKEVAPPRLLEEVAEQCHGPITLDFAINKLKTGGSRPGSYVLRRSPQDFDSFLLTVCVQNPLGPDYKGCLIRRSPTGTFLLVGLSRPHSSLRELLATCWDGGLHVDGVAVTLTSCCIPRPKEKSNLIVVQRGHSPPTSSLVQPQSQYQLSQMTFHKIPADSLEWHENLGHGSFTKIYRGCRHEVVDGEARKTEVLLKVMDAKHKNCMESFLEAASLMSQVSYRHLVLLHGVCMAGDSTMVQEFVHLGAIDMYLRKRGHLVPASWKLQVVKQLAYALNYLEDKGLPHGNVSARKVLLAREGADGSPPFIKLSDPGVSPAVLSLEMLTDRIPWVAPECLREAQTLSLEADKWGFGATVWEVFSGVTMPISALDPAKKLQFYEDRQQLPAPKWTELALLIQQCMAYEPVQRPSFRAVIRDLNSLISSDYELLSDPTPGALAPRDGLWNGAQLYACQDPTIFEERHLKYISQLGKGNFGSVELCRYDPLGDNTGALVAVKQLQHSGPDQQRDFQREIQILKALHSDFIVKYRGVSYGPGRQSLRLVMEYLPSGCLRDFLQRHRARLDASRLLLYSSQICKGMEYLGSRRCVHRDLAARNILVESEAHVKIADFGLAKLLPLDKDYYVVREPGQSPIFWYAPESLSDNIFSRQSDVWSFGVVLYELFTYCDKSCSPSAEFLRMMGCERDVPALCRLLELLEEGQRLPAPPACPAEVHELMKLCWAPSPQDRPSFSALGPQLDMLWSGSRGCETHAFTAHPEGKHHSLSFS

[15] = Half-life was determined in rats at a single dose of 10 mg/kg i.v. and p.o.; type: ADME, organism-based; set-up: dose 10 mg/kg, route oral; conditions: rat, in vivo, po
[16] = Mean residence time was determined in rats at a single dose of 10 mg/kg i.v. and p.o.; type: ADME, organism-based; set-up: dose 10 mg/kg, route oral; conditions: rat, in vivo, po
[17] = Oral bioavailability was determined in rats at a single dose of 10 mg/kg i.v. and p.o.; type: ADME, organism-based; conditions: rat, in vivo
[18] = target: Vascular endothelial growth factor receptor 2 (Homo sapiens, UniProt P35968); test: inhibitory activity against Vascular endothelial growth factor receptor 2; procedure, shortened: as §1
Rattus norvegicus [19] = species: Rattus norvegicus; test: Dose required for inhibition of paw swelling in rat adjuvant rheumatoid arthritis model; significant reduction observed after 24 hrs; type: functional
[20] = target: Tyrosine-protein kinase HCK (Homo sapiens, UniProt P08631); test: inhibitory activity against Hck kinase
Tyrosine-protein kinase HCK, sequence (P08631 whole entry): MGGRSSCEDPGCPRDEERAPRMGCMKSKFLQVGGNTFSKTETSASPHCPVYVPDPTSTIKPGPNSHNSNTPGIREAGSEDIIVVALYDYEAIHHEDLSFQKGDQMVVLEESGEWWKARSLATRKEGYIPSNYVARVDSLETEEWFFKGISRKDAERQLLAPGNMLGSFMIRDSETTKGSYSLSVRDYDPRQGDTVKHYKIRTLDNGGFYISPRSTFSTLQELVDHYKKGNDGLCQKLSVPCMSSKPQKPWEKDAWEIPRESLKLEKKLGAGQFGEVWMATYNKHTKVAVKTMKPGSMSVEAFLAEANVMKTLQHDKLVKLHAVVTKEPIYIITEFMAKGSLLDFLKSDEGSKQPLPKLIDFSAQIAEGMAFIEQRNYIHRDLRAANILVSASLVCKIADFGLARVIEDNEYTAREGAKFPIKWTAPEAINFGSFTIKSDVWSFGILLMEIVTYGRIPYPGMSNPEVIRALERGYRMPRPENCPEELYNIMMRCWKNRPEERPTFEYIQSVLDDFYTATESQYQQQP

Tyrosine-protein kinase Fgr, sequence (P09769 whole entry): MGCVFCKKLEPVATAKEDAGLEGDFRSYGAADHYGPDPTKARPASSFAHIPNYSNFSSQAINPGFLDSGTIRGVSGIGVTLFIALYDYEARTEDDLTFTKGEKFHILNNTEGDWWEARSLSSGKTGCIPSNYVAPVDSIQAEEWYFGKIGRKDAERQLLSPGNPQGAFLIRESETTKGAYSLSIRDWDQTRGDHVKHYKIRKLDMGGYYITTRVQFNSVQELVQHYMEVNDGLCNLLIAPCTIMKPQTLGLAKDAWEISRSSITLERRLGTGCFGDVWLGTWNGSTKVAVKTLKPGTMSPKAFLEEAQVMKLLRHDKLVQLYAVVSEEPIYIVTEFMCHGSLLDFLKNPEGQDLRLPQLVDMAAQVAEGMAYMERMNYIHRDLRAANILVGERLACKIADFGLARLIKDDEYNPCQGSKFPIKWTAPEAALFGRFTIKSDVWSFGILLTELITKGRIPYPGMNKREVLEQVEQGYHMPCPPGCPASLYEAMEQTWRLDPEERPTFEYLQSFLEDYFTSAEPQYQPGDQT
Receptor tyrosine-protein kinase erbB-2, sequence (P04626 whole entry): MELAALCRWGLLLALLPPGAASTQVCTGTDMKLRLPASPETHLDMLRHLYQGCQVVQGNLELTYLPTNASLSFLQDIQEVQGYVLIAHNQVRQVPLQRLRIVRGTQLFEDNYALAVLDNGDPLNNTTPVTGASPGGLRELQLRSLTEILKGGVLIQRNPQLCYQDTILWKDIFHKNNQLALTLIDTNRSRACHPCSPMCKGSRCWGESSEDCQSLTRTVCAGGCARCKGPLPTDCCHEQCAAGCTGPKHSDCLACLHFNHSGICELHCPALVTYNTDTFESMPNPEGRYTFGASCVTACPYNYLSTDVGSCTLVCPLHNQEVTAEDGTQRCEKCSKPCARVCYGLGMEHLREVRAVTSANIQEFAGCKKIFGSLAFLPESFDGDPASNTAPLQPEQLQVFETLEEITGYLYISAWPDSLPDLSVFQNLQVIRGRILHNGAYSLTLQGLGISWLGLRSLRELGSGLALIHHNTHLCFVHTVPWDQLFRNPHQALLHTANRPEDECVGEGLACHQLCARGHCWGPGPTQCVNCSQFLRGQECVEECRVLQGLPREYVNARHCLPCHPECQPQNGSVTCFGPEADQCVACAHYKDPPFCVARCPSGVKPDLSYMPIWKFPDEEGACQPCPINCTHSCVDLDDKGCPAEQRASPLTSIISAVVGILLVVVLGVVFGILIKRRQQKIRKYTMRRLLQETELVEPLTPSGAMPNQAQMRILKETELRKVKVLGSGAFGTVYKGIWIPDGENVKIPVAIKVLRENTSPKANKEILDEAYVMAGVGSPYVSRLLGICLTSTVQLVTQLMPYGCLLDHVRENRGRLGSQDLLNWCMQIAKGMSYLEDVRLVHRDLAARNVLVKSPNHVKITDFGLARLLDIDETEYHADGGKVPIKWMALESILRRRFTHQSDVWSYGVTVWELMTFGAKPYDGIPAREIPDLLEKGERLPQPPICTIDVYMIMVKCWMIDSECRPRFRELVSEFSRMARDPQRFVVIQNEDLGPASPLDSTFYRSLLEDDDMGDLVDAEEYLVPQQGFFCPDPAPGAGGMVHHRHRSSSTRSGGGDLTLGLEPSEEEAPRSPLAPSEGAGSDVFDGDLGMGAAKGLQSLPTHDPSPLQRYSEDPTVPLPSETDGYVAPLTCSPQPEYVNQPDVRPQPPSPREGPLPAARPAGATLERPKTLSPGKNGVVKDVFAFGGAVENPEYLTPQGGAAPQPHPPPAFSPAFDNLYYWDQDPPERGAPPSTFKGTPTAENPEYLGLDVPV
Vascular endothelial growth factor receptor 2, sequence (P35968 whole entry): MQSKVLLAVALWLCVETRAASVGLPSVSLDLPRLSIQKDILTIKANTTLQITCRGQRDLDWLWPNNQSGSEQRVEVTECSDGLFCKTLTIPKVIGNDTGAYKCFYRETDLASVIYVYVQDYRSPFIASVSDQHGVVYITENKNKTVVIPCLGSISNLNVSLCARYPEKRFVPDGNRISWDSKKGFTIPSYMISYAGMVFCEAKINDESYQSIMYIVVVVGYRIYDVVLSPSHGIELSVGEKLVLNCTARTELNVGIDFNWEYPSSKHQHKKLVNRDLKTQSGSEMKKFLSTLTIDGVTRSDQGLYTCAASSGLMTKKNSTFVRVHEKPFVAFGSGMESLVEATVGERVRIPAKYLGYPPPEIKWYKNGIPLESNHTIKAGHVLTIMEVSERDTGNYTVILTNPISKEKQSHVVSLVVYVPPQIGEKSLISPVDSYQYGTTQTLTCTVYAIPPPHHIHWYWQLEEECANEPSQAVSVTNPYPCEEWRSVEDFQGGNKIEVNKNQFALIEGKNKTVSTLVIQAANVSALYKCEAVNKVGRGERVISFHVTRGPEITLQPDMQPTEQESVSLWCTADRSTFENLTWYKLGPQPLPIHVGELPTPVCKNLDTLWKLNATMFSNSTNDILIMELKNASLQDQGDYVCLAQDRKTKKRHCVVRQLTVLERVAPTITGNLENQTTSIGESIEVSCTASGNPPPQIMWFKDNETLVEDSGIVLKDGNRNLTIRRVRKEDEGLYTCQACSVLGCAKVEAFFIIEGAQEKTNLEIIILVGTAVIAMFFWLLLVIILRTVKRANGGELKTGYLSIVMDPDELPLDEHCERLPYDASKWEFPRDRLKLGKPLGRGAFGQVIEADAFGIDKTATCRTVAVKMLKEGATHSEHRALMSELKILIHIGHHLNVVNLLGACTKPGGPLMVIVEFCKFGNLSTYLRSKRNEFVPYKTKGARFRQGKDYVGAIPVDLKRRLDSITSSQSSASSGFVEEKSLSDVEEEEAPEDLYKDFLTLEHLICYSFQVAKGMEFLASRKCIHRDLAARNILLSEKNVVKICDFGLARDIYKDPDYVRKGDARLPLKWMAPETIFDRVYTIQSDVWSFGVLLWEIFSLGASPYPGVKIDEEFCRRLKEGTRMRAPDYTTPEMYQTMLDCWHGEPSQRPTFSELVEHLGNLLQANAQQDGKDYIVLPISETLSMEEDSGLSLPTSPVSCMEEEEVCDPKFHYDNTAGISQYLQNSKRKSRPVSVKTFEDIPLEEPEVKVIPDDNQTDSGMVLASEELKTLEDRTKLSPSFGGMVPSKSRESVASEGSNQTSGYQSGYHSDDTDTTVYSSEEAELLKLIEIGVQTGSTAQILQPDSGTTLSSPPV
Proto-oncogene tyrosine-protein kinase Src, sequence (P12931 2-536 limits assumed): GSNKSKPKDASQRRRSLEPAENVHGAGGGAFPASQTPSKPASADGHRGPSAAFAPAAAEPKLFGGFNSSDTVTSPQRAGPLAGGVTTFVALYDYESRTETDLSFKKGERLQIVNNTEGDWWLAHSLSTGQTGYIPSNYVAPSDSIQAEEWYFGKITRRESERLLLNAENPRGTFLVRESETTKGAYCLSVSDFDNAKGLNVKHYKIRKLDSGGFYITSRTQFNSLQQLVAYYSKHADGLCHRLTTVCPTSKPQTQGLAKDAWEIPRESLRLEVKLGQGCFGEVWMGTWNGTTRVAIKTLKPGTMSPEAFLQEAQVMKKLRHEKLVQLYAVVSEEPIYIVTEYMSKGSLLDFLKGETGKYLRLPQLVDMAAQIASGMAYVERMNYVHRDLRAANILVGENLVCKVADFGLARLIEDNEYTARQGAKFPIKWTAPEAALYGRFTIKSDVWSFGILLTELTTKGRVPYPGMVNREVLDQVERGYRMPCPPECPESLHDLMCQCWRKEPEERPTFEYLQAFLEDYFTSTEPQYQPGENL
Cyclin-dependent kinase 4, sequence (P11802 whole entry): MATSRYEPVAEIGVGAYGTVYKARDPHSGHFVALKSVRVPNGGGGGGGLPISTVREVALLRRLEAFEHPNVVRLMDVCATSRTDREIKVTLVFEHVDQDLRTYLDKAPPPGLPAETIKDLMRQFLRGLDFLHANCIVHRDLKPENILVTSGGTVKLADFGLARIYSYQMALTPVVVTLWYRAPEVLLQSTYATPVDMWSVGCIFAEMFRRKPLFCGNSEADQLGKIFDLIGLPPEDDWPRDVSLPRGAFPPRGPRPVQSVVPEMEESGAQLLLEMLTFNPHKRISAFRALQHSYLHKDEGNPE

SMILES	IC50 [1] [nM]	IC50 [2] [nM]	further results
Cc1cccc(Cl)c1NC(=O)c1cnc(NC(=O)C2CC2)s1	35	–	–
Cc1cccc(Cl)c1NC(=O)c1cnc(Nc2cccc(N3CCN[C@@H](C)C3)n2)s1	< 1	6	–
Cc1cccc(Cl)c1NC(=O)c1cnc(Nc2ccccc2)s1	0.6	210	–
Cc1cccc(Cl)c1NC(=O)c1cnc(Nc2ccnnc2)s1	4	350	–
Cc1cccc(Cl)c1NC(=O)c1cnc(Nc2cc(NCCN3CCCC3)ncn2)s1	0.4	19	Ki [1]: 0.06 nM
Cc1cccc(Cl)c1NC(=O)c1cnc(Nc2cccc(NCCN3CCOCC3)n2)s1	< 1	11	–
Cc1cc(C)nc(Nc2ncc(C(=O)Nc3c(C)cccc3Cl)s2)n1	50	–	–
Cc1ccnc(Nc2ncc(C(=O)Nc3c(C)cccc3Cl)s2)c1	0.5	85	–
Cc1cccc(Cl)c1NC(=O)c1cnc(NC2CCCCC2)s1	374	–	–
Cc1cccc(Cl)c1NC(=O)c1cnc(Nc2cc(NCCN3CCOCC3)ncn2)s1	4	17	–
Cc1cc(C)nc(Nc2ncc(C(=O)Nc3c(C)cccc3Cl)s2)c1	4	–	–
Cc1cccnc1Nc1ncc(C(=O)Nc2c(C)cccc2Cl)s1	7.3	365	–
Cc1cccc(Cl)c1NC(=O)c1cnc(Nc2cc(N3CCOCC3)ncn2)s1	< 1	3	–
Cc1cccc(Cl)c1NC(=O)c1cnc(Nc2cccnc2)s1	6.7	–	–
Cc1cc(C)cc(Nc2ncc(C(=O)Nc3c(C)cccc3Cl)s2)c1	2	883	–
Cc1cccc(Cl)c1NC(=O)c1cnc(Nc2ccccn2)s1	1.2	–	–
Cc1cccc(Cl)c1NC(=O)c1cnc(Nc2ccncc2)s1	10	–	–
Cc1ccc(Nc2ncc(C(=O)Nc3c(C)cccc3Cl)s2)nc1	1.1	156	–
Cc1cc(N(C)c2ncc(C(=O)Nc3c(C)cccc3Cl)s2)nc(C)n1	2340	–	–
Cc1cc(Nc2ncc(C(=O)Nc3c(C)cccc3Cl)s2)nc(C)n1	1.2	80	IC50 [3]: > 25000 nM; IC50 [4]: > 10000 nM; Dose (Rattus norvegicus [5]): 1 mg/kg; Binding [6]: 93.6%; IC50 [7]: > 25000 nM; Cl [8]: 29 mL/min/kg; Cmax [9]: 2000 nM; Tmax [10]: 1 h; IC50 [11]: < 1 nM; IC50 [12]: < 1 nM; IC50 [13]: 5200 nM; Ki [1]: 0.13 nM; IC50 [14]: 6 nM; half-life [15]: 4 h; MRT [16]: 4 h; bioavailability [17]: 65%; IC50 [18]: > 10000 nM; Dose (Rattus norvegicus [19]): 3 mg/kg; IC50 [20]: 2 nM
Cc1cc(Nc2ncc(C(=O)N(C)c3c(C)cccc3Cl)s2)nc(C)n1	277	–	–
Cc1cccc(Nc2ncc(C(=O)Nc3c(C)cccc3Cl)s2)n1	< 1	106	–
